Results: paper PMC12272566 (RSC Advances, 2025)

Legend:
Format in all cases: biochemical
aldose reductase [1] = target: T1, aldose reductase (Rattus norvegicus, UniProt P07943); assay: inhibitory kinetic assay on aldose reductase
How it was run: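 Aldose reductase from rat lens tissue. Reactions held NADPH (0.3 mM), phosphate buffer (100 mM, pH 6.2) and lithium sulfate (0.6 mM), with DL-glyceraldehyde substrate at several concentrations, with or without test compound, at 37 °C for 10 min. NADPH decrease was read at 340 nm. Rates were fitted by nonlinear Michaelis–Menten regression with Lineweaver–Burk, Dixon and slope secondary plots to derive Km, Vmax and Ki.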

aldose reductase [2] = target: T1, aldose reductase; assay: aldose reductase inhibition assay
α-glucosidase = α-glucosidase (Saccharomyces cerevisiae, UniProt P53341); assay: inhibitory kinetic assay on α-glucosidase
Chain of α-glucosidase (P53341 whole entry): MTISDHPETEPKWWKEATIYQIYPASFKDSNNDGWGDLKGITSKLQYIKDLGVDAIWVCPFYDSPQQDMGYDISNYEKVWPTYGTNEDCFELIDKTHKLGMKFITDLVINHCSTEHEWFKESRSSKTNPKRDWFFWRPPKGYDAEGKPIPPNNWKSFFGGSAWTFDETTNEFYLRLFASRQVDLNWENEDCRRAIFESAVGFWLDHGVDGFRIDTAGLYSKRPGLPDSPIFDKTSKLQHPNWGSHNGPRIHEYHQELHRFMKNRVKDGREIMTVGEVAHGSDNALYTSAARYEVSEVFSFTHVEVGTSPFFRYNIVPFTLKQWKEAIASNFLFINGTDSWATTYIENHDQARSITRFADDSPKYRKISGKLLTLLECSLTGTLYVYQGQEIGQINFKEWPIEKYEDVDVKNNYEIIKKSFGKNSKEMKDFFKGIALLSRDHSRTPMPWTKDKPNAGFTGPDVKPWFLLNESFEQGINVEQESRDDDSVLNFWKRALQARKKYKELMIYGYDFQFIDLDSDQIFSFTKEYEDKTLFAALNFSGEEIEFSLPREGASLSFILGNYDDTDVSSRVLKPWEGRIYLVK

| effect on aldose reductase inhibition (in words) (aldose reductase [2]; 0–10 mM tested, data not shown) | SMILES | Ki (aldose reductase [1]) | inhibition type against aldose reductase (aldose reductase [1]; Vmax decreased, Km fixed) | IC50 (aldose reductase [2]) | Ki (α-glucosidase) | inhibition type against α-glucosidase (α-glucosidase; Vmax decreased, Km fixed) |
| --- | --- | --- | --- | --- | --- | --- |
|  | COc1cc(O)cc(/C=C/c2ccc(O)cc2)c1 [pinostilbene, 3-methoxy-4′,5-dihydroxy-trans-stilbene] | 60 ± 4.64 µM | noncompetitive-type inhibition | 55.4 ± 4.31 µM | 14.3 ± 1.49 µM | noncompetitive-type inhibition |
| weak effect | COc1cc(/C=C/c2ccc(O)cc2)cc(OC)c1 [pterostilbene] |  |  |  |  |  |
